Data from ChEMBL document CHEMBL5724801, “EUbOPEN Chemogenomics Library - Multiplex” (2024).
Several values for one entry are separate records, joined by “and”; a condition that tells them apart may be missing. Identical values can stand only once.

What follows are compounds tested on HEK-293T (assay: Multiplex assay against HEK293T). Conditions: human, 12 h, 1 µM, compound concentration 1 uM.
Type: toxicity, cell-based
How it was run: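 Phenotypes for tubulin, mitochondrial mass and membrane permeability are expressed as per cents of healthy-nucleus cells. Cells were stained live at seeding with Hoechst33342, BioTracker Green Microtubule Cytoskeleton Dye, MitoTracker Red and Annexin V Alexa Fluor 680, then imaged after compound addition on a CQ1 microscope at 37°C and 5% CO2. Machine-learning gating in CellPathfinder separated Hoechst high-intensity objects from normal cells, divided normal cells by nuclear state (healthy, pyknosed, fragmented) and divided pyknosed cells into mitotic or apoptotic.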

Structure (SMILES)	Population Apoptotic (%)	Population Fragmented Nuclei (%)	Population Hoechst High Intensity Objects (%)	Population Membrane Permeable-Phenotype (%)	Population Mitochondria Different-Phenotype (%)	Population Mitotic Cells (%)	Population Normal (%)	Population Pyknosed Nuclei (%)	Population Tubulin-Different-Phenotype (%)	Total Cell Count
CC(C)CC(=O)Nc1cncc(-c2ccc3[nH]nc(-c4nc5c(-c6cccc(F)c6)cncc5[nH]4)c3c2)c1 [LORECIVIVINT]	14.17% and 27.84%	5.95% and 3.7%	0%	0% and 14.29%	48.15% and 42.86%	85.83% and 72.16%	100%	64.86% and 89.81%	64.81% and 57.14%	185 and 108
Cc1noc(C)c1-c1cnc2c(-c3ccc(C(=O)O)cc3)cn([C@@H](C)c3ccccn3)c2c1 [PLX-51107]	5.67% and 10.17%	1.66% and 3.31%	0%	0% and 7.14%	–	94.33% and 89.83%	100%	40.33% and 78.15%	2.51% and 7.14%	–

Same assay, conditions: human, 12 h, 10 µM, compound concentration 10 uM

Structure (SMILES)	Population Apoptotic (%)	Population Fragmented Nuclei (%)	Population Healthy Nuclei (%)	Population Hoechst High Intensity Objects (%)	Population Membrane Permeable-Phenotype (%)	Population Mitochondria Different-Phenotype (%)	Population Mitotic Cells (%)	Population Normal (%)	Population Pyknosed Nuclei (%)	Total Cell Count
CC(C)CC(=O)Nc1cncc(-c2ccc3[nH]nc(-c4nc5c(-c6cccc(F)c6)cncc5[nH]4)c3c2)c1 [LORECIVIVINT]	42.93% and 42.98%	3.44% and 7.88%	23.66% and 18.79%	0%	3.23%	19.35% and 6.45%	57.07% and 57.02%	100%	72.9% and 73.33%	262 and 165
Cc1noc(C)c1-c1cnc2c(-c3ccc(C(=O)O)cc3)cn([C@@H](C)c3ccccn3)c2c1 [PLX-51107]	13.75% and 7.84%	–	45.95% and 25.98%	0%	0%	–	86.25% and 92.16%	100%	51.78% and 54.45%	309 and 281

Same assay, conditions: human, 12 h, 10 µM, compound concentration 10 uM

Structure (SMILES)	Population Tubulin-Different-Phenotype (%)
Cc1noc(C)c1-c1cnc2c(-c3ccc(C(=O)O)cc3)cn([C@@H](C)c3ccccn3)c2c1 [PLX-51107]	4.23% and 5.48%

Same assay, conditions: human, 24 h, 1 µM, compound concentration 1 uM

Structure (SMILES)	Population Apoptotic (%)	Population Fragmented Nuclei (%)	Population Hoechst High Intensity Objects (%)	Population Membrane Permeable-Phenotype (%)	Population Mitochondria Different-Phenotype (%)	Population Mitotic Cells (%)	Population Normal (%)	Population Pyknosed Nuclei (%)	Population Tubulin-Different-Phenotype (%)	Total Cell Count
CC(C)CC(=O)Nc1cncc(-c2ccc3[nH]nc(-c4nc5c(-c6cccc(F)c6)cncc5[nH]4)c3c2)c1 [LORECIVIVINT]	54.44% and 66.67%	8.33% and 5.61%	0.64% and 0%	0%	83.02% and 75%	45.56% and 33.33%	99.36% and 100%	57.69% and 86.92%	94.34% and 50%	157 and 107
Cc1noc(C)c1-c1cnc2c(-c3ccc(C(=O)O)cc3)cn([C@@H](C)c3ccccn3)c2c1 [PLX-51107]	9.2% and 11.02%	1.19% and 0.87%	0%	0%	7.18% and 2.97%	90.8% and 88.98%	100%	23.08% and 55.22%	0.7% and 3.96%	–

Same assay, conditions: human, 24 h, 1 µM, compound concentration 1 uM

Structure (SMILES)	Population Healthy Nuclei (%)
Cc1noc(C)c1-c1cnc2c(-c3ccc(C(=O)O)cc3)cn([C@@H](C)c3ccccn3)c2c1 [PLX-51107]	75.73% and 43.91%

Same assay, conditions: human, 24 h, 10 µM, compound concentration 10 uM

Structure (SMILES)	Population Apoptotic (%)	Population Fragmented Nuclei (%)	Population Healthy Nuclei (%)	Population Hoechst High Intensity Objects (%)	Population Membrane Permeable-Phenotype (%)	Population Mitotic Cells (%)	Population Normal (%)	Population Pyknosed Nuclei (%)	Population Tubulin-Different-Phenotype (%)	Total Cell Count
CC(C)CC(=O)Nc1cncc(-c2ccc3[nH]nc(-c4nc5c(-c6cccc(F)c6)cncc5[nH]4)c3c2)c1 [LORECIVIVINT]	59.46% and 44.57%	4.4% and 5.7%	25.79% and 17.54%	0.93% and 0%	3.66% and 10%	40.54% and 55.43%	99.07% and 100%	69.81% and 76.75%	34.15% and 12.5%	321 and 228
Cc1noc(C)c1-c1cnc2c(-c3ccc(C(=O)O)cc3)cn([C@@H](C)c3ccccn3)c2c1 [PLX-51107]	10.67% and 13.49%	–	62.01% and 40.13%	0%	0% and 0.81%	89.33% and 86.51%	100%	36.76% and 40.78%	0% and 5.65%	408 and 309

Same assay, conditions: human, 24 h, 10 µM, compound concentration 10 uM

Structure (SMILES)	Population Mitochondria Different-Phenotype (%)
Cc1noc(C)c1-c1cnc2c(-c3ccc(C(=O)O)cc3)cn([C@@H](C)c3ccccn3)c2c1 [PLX-51107]	8.3% and 4.84%

Same assay, conditions: human, 48 h, 1 µM, compound concentration 1 uM

Structure (SMILES)	Population Apoptotic (%)	Population Fragmented Nuclei (%)	Population Hoechst High Intensity Objects (%)	Population Mitochondria Different-Phenotype (%)	Population Mitotic Cells (%)	Population Normal (%)	Population Pyknosed Nuclei (%)	Population Tubulin-Different-Phenotype (%)	Total Cell Count	Population Healthy Nuclei (%)
CC(C)CC(=O)Nc1cncc(-c2ccc3[nH]nc(-c4nc5c(-c6cccc(F)c6)cncc5[nH]4)c3c2)c1 [LORECIVIVINT]	79.78% and 84.11%	10.98% and 4.07%	1.2% and 0%	82.46% and 45.45%	20.22% and 15.89%	98.8% and 100%	54.27% and 86.99%	73.68% and 63.64%	166 and 123	–
Cc1noc(C)c1-c1cnc2c(-c3ccc(C(=O)O)cc3)cn([C@@H](C)c3ccccn3)c2c1 [PLX-51107]	–	6.3% and 3.02%	0.14% and 0%	5.35% and 6.9%	94.96% and 79.52%	99.86% and 100%	–	0.33% and 2.87%	–	84.08% and 65.66%

Same assay, conditions: human, 48 h, 1 µM, compound concentration 1 uM

Structure (SMILES)	Population Membrane Permeable-Phenotype (%)
Cc1noc(C)c1-c1cnc2c(-c3ccc(C(=O)O)cc3)cn([C@@H](C)c3ccccn3)c2c1 [PLX-51107]	0.33% and 1.15%

Same assay, conditions: human, 48 h, 10 µM, compound concentration 10 uM

Structure (SMILES)	Population Apoptotic (%)	Population Fragmented Nuclei (%)	Population Healthy Nuclei (%)	Population Hoechst High Intensity Objects (%)	Population Membrane Permeable-Phenotype (%)	Population Mitochondria Different-Phenotype (%)	Population Mitotic Cells (%)	Population Normal (%)	Population Pyknosed Nuclei (%)	Population Tubulin-Different-Phenotype (%)
CC(C)CC(=O)Nc1cncc(-c2ccc3[nH]nc(-c4nc5c(-c6cccc(F)c6)cncc5[nH]4)c3c2)c1 [LORECIVIVINT]	54.1% and 55.85%	3.22% and 5.44%	24.93% and 15.9%	0.27% and 0.42%	2.15% and 5.26%	30.11% and 18.42%	45.9% and 44.15%	99.73% and 99.58%	71.85% and 78.66%	15.05% and 18.42%
Cc1noc(C)c1-c1cnc2c(-c3ccc(C(=O)O)cc3)cn([C@@H](C)c3ccccn3)c2c1 [PLX-51107]	–	–	78.62% and 47.53%	0%	0.21% and 0.65%	10.49% and 12.34%	95.33% and 80.87%	100%	18.01% and 35.49%	0.43% and 6.49%

Same assay, conditions: human, 48 h, 10 µM, compound concentration 10 uM

Structure (SMILES)	Total Cell Count
CC(C)CC(=O)Nc1cncc(-c2ccc3[nH]nc(-c4nc5c(-c6cccc(F)c6)cncc5[nH]4)c3c2)c1 [LORECIVIVINT]	374 and 240
Cc1noc(C)c1-c1cnc2c(-c3ccc(C(=O)O)cc3)cn([C@@H](C)c3ccccn3)c2c1 [PLX-51107]	594 and 324
